In ChEMBL document CHEMBL2375270, “Structure-based design, SAR analysis and antitumor activity of PI3K/mTOR dual inhibitors from 4-methylpyridopyrimidinone series” (Bioorg Med Chem Lett, 2013):

Legend:
[1] = Permeability across dog RRCK cells; assay type: ADME, cell-based, Canis lupus familiaris, MDCKII-LE; conditions: MDCK, read-out: permeability
[2] = Toxicity against nu/nu mouse; assay type: organism-based; conditions: in vivo
Outline: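 Tolerability assessed in mice bearing U87 xenografts during tumour growth inhibition studies. Groups received vehicle or 1, 3 or 10 mg/kg. Plasma free drug levels and AKT phosphorylation were sampled at 1 h and 24 h in the top-dose group.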

[3] = Volume of distribution at steady state in rat; assay type: ADME, organism-based; conditions: in vivo, read-out: Vdss
[4] = Oral bioavailability in rat; assay type: ADME, organism-based; conditions: in vivo
[5] = tested on: Plasma; test: Drug metabolism in human plasma assessed as formation of 2-((trans)-4-(2-amino-6-(6-methoxypyridin-3-yl)-4-methyl-7-oxopyrido[2,3-d]pyrimidin-8(7H)-yl)cyclohexyloxy)acetic acid at 8 mg, po qd for 21 days by HPLC analysis; assay type: ADME, organism-based; conditions: in vivo, 504 h
Outline: (§1)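 Human plasma came from patients given 8 mg once daily in a clinical dose-escalation study. Metabolites were profiled from the total ion chromatogram. Peaks were assigned by retention time and molecular ion (m/z) against reference standards and parent drug.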

[6] = tested on: Plasma; test: Drug metabolism in human plasma assessed as formation of glucuronide conjugate at 8 mg, po qd for 21 days by HPLC analysis; assay type: ADME, organism-based; conditions: in vivo, 504 h; outline: as §1

SMILES	Papp [1]	further results
Cc1nc(N)nc2c1cc(-c1cnc3ccccc3c1)c(=O)n2[C@H]1CC[C@H](OCC(N)=O)CC1	9.02 ×10⁻⁶ cm/s	–
Cc1nc(N)nc2c1cc(-c1cn[nH]c1)c(=O)n2[C@H]1CC[C@@H](OCO)CC1	12.6 ×10⁻⁶ cm/s	–
COc1ncc(-c2cc3c(C)nc(N)nc3n([C@H]3CC[C@H](OCO)CC3)c2=O)cc1F	–	MTD [2]: 10 mg/kg; Vd [3]: 4.08 L/kg; bioavailability [4]: 79%
COc1ncc(-c2cc3c(C)nc(N)nc3n([C@H]3CC[C@@H](OCC(N)=O)CC3)c2=O)cn1	30.1 ×10⁻⁶ cm/s	–
Cc1nc(N)nc2c1cc(-c1cnc3ccccc3c1)c(=O)n2[C@H]1CC[C@H](OCO)CC1	19.7 ×10⁻⁶ cm/s	–
COc1ccc(-c2cc3c(C)nc(N)nc3n([C@H]3CC[C@H](OCC(=O)O)CC3)c2=O)cn1	0.295 ×10⁻⁶ cm/s	–
COc1ccc(-c2cc3c(C)nc(N)nc3n([C@H]3CC[C@H](OCC(N)=O)CC3)c2=O)cn1	4.58 ×10⁻⁶ cm/s	–
Cc1nc(N)nc2c1cc(-c1cnc3ccccc3c1)c(=O)n2[C@H]1CC[C@@H](OCO)CC1	41.6 ×10⁻⁶ cm/s	–
COc1ncc(-c2cc3c(C)nc(N)nc3n([C@H]3CC[C@H](OCC(N)=O)CC3)c2=O)cn1	29.8 ×10⁻⁶ cm/s	–
COc1ncc(-c2cc3c(C)nc(N)nc3n([C@H]3CC[C@H](OCO)CC3)c2=O)cn1	21.3 ×10⁻⁶ cm/s	–
COc1ccc(-c2cc3c(C)nc(N)nc3n([C@H]3CC[C@H](OCCO)CC3)c2=O)cn1 [PF-04691502]	–	Drug metabolism [5]: Active; Drug metabolism [6]: Active
COc1ncc(-c2cc3c(C)nc(N)nc3n([C@H]3CC[C@H](OCC(N)=O)CC3)c2=O)cc1F	26.2 ×10⁻⁶ cm/s	–
COc1ncc(-c2cc3c(C)nc(N)nc3n([C@H]3CC[C@@H](OCC(N)=O)CC3)c2=O)cc1F	26.2 ×10⁻⁶ cm/s	–
Cc1nc(N)nc2c1cc(-c1cnc3ccccc3c1)c(=O)n2[C@H]1CC[C@@H](OCC(N)=O)CC1	4.57 ×10⁻⁶ cm/s	–
Cc1nc(N)nc2c1cc(-c1cnn(C)c1)c(=O)n2[C@H]1CC[C@@H](OCO)CC1	23.3 ×10⁻⁶ cm/s	–
Cc1nc(N)nc2c1cc(-c1cn[nH]c1)c(=O)n2[C@H]1CC[C@@H](OCC(N)=O)CC1	0.151 ×10⁻⁶ cm/s	–
COc1ccc(-c2cc3c(C)nc(N)nc3n([C@H]3CC[C@@H](OCC(N)=O)CC3)c2=O)cn1	30.3 ×10⁻⁶ cm/s	–
